# In ChEMBL document CHEMBL5303300, “EUbOPEN Chemogenomics Library - Multiplex” (2023):
# Values joined by “and” are separate entries in the source; they are usually repeats but may differ in a detail not shown here. Equal entries are not always repeated.
# System: Fibroblast
# Experiment: Multiplex assay against human fibroblast
# Format: toxicity, cell-based
# Conditions: number of replicates 2
# In short: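 Per cents of healthy-nucleus cells form the tubulin, mitochondrial-mass and membrane-permeability phenotype values. Live cells were stained at seeding with Hoechst33342, BioTracker Green Microtubule Cytoskeleton Dye, MitoTracker Red and Annexin V Alexa Fluor 680. After compound addition they were imaged on a CQ1 microscope at 37°C and 5% CO2, and CellPathfinder machine-learning gating split them into Hoechst high-intensity objects or normal cells, normal cells into healthy, pyknosed or fragmented nuclei, and pyknosed cells into mitotic or apoptotic.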
# [1] = 12 h, 1 µM, compound concentration 1 uM
# [2] = 12 h, 10 µM, compound concentration 10 uM
# [3] = 24 h, 1 µM, compound concentration 1 uM
# [4] = 24 h, 10 µM, compound concentration 10 uM
# [5] = 48 h, 1 µM, compound concentration 1 uM
# [6] = 48 h, 10 µM, compound concentration 10 uM
compound,measurement,setting,value
C[C@@H](OC[C@@]1(c2ccccc2)CC[C@]2(CCC(=O)N2)CN1)c1cc(C(F)(F)F)cc(C(F)(F)F)c1 [ROLAPITANT],Population Apoptotic (%),[1],32% and 48%
same,Population Fragmented Nuclei (%),[1],7% and 12%
same,Population Healthy Nuclei (%),[1],76% and 62%
same,Population Hoechst High Intensity Objects (%),[1],0%
same,Population Membrane Permeable-Phenotype (%),[1],9% and 4%
same,Population Mitochondria Different-Phenotype (%),[1],4% and 2%
same,Population Mitotic Cells (%),[1],67% and 51%
same,Population Normal (%),[1],100% and 99%
same,Population Pyknosed Nuclei (%),[1],15% and 25%
same,Population Tubulin-Different-Phenotype (%),[1],26% and 13%
same,Total Cell Count,[1],195 and 264
same,Population Apoptotic (%),[2],40% and 46%
same,Population Fragmented Nuclei (%),[2],17% and 10%
same,Population Healthy Nuclei (%),[2],67% and 71%
same,Population Hoechst High Intensity Objects (%),[2],0%
same,Population Membrane Permeable-Phenotype (%),[2],5% and 6%
same,Population Mitochondria Different-Phenotype (%),[2],7% and 3%
same,Population Mitotic Cells (%),[2],60% and 53%
same,Population Normal (%),[2],100%
same,Population Pyknosed Nuclei (%),[2],15% and 17%
same,Population Tubulin-Different-Phenotype (%),[2],45% and 26%
same,Total Cell Count,[2],131 and 146
same,Population Apoptotic (%),[3],40% and 55%
same,Population Fragmented Nuclei (%),[3],15% and 13%
same,Population Healthy Nuclei (%),[3],74% and 66%
same,Population Hoechst High Intensity Objects (%),[3],0%
same,Population Membrane Permeable-Phenotype (%),[3],2% and 8%
same,Population Mitochondria Different-Phenotype (%),[3],1%
same,Population Mitotic Cells (%),[3],60% and 44%
same,Population Normal (%),[3],100%
same,Population Pyknosed Nuclei (%),[3],9% and 20%
same,Population Tubulin-Different-Phenotype (%),[3],19% and 18%
same,Total Cell Count,[3],202 and 257
same,Population Apoptotic (%),[4],52% and 60%
same,Population Fragmented Nuclei (%),[4],23% and 16%
same,Population Healthy Nuclei (%),[4],62% and 66%
same,Population Hoechst High Intensity Objects (%),[4],0%
same,Population Membrane Permeable-Phenotype (%),[4],2% and 3%
same,Population Mitochondria Different-Phenotype (%),[4],14% and 5%
same,Population Mitotic Cells (%),[4],47% and 40%
same,Population Normal (%),[4],100%
same,Population Pyknosed Nuclei (%),[4],14% and 16%
same,Population Tubulin-Different-Phenotype (%),[4],59% and 28%
same,Total Cell Count,[4],134 and 153
same,Population Apoptotic (%),[5],58% and 66%
same,Population Fragmented Nuclei (%),[5],13% and 11%
same,Population Healthy Nuclei (%),[5],78% and 74%
same,Population Hoechst High Intensity Objects (%),[5],0%
same,Population Membrane Permeable-Phenotype (%),[5],4% and 8%
same,Population Mitochondria Different-Phenotype (%),[5],1%
same,Population Mitotic Cells (%),[5],41% and 33%
same,Population Normal (%),[5],100%
same,Population Pyknosed Nuclei (%),[5],8% and 14%
same,Population Tubulin-Different-Phenotype (%),[5],14% and 11%
same,Total Cell Count,[5],204 and 254
same,Population Apoptotic (%),[6],85% and 93%
same,Population Fragmented Nuclei (%),[6],32% and 23%
same,Population Healthy Nuclei (%),[6],58% and 67%
same,Population Hoechst High Intensity Objects (%),[6],0%
same,Population Membrane Permeable-Phenotype (%),[6],5% and 3%
same,Population Mitochondria Different-Phenotype (%),[6],3% and 6%
same,Population Mitotic Cells (%),[6],14% and 6%
same,Population Normal (%),[6],100%
same,Population Pyknosed Nuclei (%),[6],8% and 9%
same,Population Tubulin-Different-Phenotype (%),[6],44% and 20%
same,Total Cell Count,[6],158 and 167
